Assay results reported in ChEMBL document CHEMBL1158563, “Identification of benzimidazole-based inhibitors of the mitogen activated kinase-5 signaling pathway” (2010).

What was measured:
[1] = biological target: T1, Dual specificity mitogen-activated protein kinase kinase 5 (Homo sapiens) (UniProt Q13163); assay: Inhibition of EGF-induced MEK5-mediated ERK5 phosphorylation in human HEK293 cells at 10 uM treated after 30 mins EGF challenge measured after 30 mins by Western blot analysis relative to control; assay type: cell-based; set-up: scale not given: the % may be the effect or the level left
T1 sequence (whole entry): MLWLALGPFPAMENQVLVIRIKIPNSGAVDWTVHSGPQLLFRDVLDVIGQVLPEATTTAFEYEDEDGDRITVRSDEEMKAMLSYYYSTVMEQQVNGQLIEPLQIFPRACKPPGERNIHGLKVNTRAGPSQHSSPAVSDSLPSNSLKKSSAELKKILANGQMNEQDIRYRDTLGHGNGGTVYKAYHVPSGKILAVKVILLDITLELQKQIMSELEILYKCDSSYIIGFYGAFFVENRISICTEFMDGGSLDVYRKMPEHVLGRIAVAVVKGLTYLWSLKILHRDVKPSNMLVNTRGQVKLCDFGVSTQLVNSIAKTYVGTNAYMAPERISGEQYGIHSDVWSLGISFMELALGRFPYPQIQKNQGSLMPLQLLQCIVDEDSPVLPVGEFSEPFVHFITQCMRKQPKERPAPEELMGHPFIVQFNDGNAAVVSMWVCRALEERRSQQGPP
Procedure, shortened: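 HEK293 cells were grown in medium with 10% heat-inactivated FBS and 0.5% penicillin/streptomycin at 37 °C, 5% CO2. They were stimulated with 50 ng/mL EGF, then given 10 µM compound (final) 30 min later, and lysed 30 min after that in 1% Triton buffer. 60 µg protein was run on 10% SDS gels and blotted for pERK1/2 (1:1000) or pERK5 (1:500).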

HL-60(TB) = assay: Cytotoxicity against human HL-60(TB) cells at 10 uM assessed as cell growth relative to control; assay type: functional; details: read-out: Activity
CCRF-CEM = assay: Cytotoxicity against human CCRF-CEM cells at 10 uM assessed as cell growth relative to control; assay type: functional; details: read-out: Activity
SK-MEL-28 = assay: Cytotoxicity against human SK-MEL-28 cells at 10 uM assessed as cell growth relative to control; assay type: functional; details: read-out: Activity
ACHN = assay: Cytotoxicity against human ACHN cells at 10 uM assessed as cell growth relative to control; assay type: functional; details: read-out: Activity
SW-620 = assay: Cytotoxicity against human SW620 cells at 10 uM assessed as cell growth relative to control; assay type: functional; details: read-out: Activity
Malme-3M = assay: Cytotoxicity against human MALME-3M cells at 10 uM assessed as cell growth relative to control; assay type: functional; details: read-out: Activity
EKVX = assay: Cytotoxicity against human EKVX cells at 10 uM assessed as cell growth relative to control; assay type: functional; details: read-out: Activity
[2] = Cytotoxicity against human […] cells at 10 uM assessed as cell growth relative to control; assay type: functional; details: read-out: Activity
HOP-92 = assay: Cytotoxicity against human HOP92 cells at 10 uM assessed as cell growth relative to control; assay type: functional; details: read-out: Activity
HT-29 = assay: Cytotoxicity against human HT-29 cells at 10 uM assessed as cell growth relative to control; assay type: functional; details: read-out: Activity
[3] = Cytotoxicity against human Hs 578T cells at 10 uM assessed as cell growth relative to control; assay type: functional; details: read-out: Activity
SNB-19 = assay: Cytotoxicity against human SNB19 cells at 10 uM assessed as cell growth relative to control; assay type: functional; details: read-out: Activity
SR = assay: Cytotoxicity against human SR cells at 10 uM assessed as cell growth relative to control; assay type: functional; details: read-out: Activity
NCI-H23 = assay: Cytotoxicity against human NCI-H23 cells at 10 uM assessed as cell growth relative to control; assay type: functional; details: read-out: Activity
A549 = assay: Cytotoxicity against human A549 cells at 10 uM assessed as cell growth relative to control; assay type: functional; details: read-out: Activity
SF-539 = assay: Cytotoxicity against human SF539 cells at 10 uM assessed as cell growth relative to control; assay type: functional; details: read-out: Activity
TK-10 = assay: Cytotoxicity against human TK10 cells at 10 uM assessed as cell growth relative to control; assay type: functional; details: read-out: Activity
SF-268 = assay: Cytotoxicity against human SF268 cells at 10 uM assessed as cell growth relative to control; assay type: functional; details: read-out: Activity
NCI/ADR-RES = assay: Cytotoxicity against human NCI/ADR-RES cells at 10 uM assessed as cell growth relative to control; assay type: functional; details: read-out: Activity
A498 = assay: Cytotoxicity against human A498 cells at 10 uM assessed as cell growth relative to control; assay type: functional; details: read-out: Activity
IGROV-1 = assay: Cytotoxicity against human IGROV1 cells at 10 uM assessed as cell growth relative to control; assay type: functional; details: read-out: Activity
KM12 = assay: Cytotoxicity against human KM12 cells at 10 uM assessed as cell growth relative to control; assay type: functional; details: read-out: Activity
HCT-15 = assay: Cytotoxicity against human HCT15 cells at 10 uM assessed as cell growth relative to control; assay type: functional; details: read-out: Activity
HOP-62 = assay: Cytotoxicity against human HOP62 cells at 10 uM assessed as cell growth relative to control; assay type: functional; details: read-out: Activity
SK-OV-3 = assay: Cytotoxicity against human SKOV3 cells at 10 uM assessed as cell growth relative to control; assay type: functional; details: read-out: Activity
CAKI-1 = assay: Cytotoxicity against human Caki1 cells at 10 uM assessed as cell growth relative to control; assay type: functional; details: read-out: Activity
OVCAR-4 = assay: Cytotoxicity against human OVCAR4 cells at 10 uM assessed as cell growth relative to control; assay type: functional; details: read-out: Activity
OVCAR-5 = assay: Cytotoxicity against human OVCAR5 cells at 10 uM assessed as cell growth relative to control; assay type: functional; details: read-out: Activity
NCI-H522 = assay: Cytotoxicity against human NCI-H522 cells at 10 uM assessed as cell growth relative to control; assay type: functional; details: read-out: Activity
OVCAR-8 = assay: Cytotoxicity against human OVCAR8 cells at 10 uM assessed as cell growth relative to control; assay type: functional; details: read-out: Activity
M14 = assay: Cytotoxicity against human M14 cells at 10 uM assessed as cell growth relative to control; assay type: functional; details: read-out: Activity
LOX IMVI = assay: Cytotoxicity against human LOXIMVI cells at 10 uM assessed as cell growth relative to control; assay type: functional; details: read-out: Activity
HCT-116 = assay: Cytotoxicity against human HCT116 cells at 10 uM assessed as cell growth relative to control; assay type: functional; details: read-out: Activity
SNB-75 = assay: Cytotoxicity against human SNB75 cells at 10 uM assessed as cell growth relative to control; assay type: functional; details: read-out: Activity
MDA-MB-435 = assay: Cytotoxicity against human MDA-MB-435 cells at 10 uM assessed as cell growth relative to control; assay type: functional; details: read-out: Activity
MCF7 = assay: Cytotoxicity against human MCF7 cells at 10 uM assessed as cell growth relative to control; assay type: functional; details: read-out: Activity
BT-549 = assay: Cytotoxicity against human BT549 cells at 10 uM assessed as cell growth relative to control; assay type: functional; details: read-out: Activity
NCI-H322M = assay: Cytotoxicity against human NCI-H322M cells at 10 uM assessed as cell growth relative to control; assay type: functional; details: read-out: Activity
SK-MEL-2 = assay: Cytotoxicity against human SK-MEL-2 cells at 10 uM assessed as cell growth relative to control; assay type: functional; details: read-out: Activity
SF-295 = assay: Cytotoxicity against human SF295 cells at 10 uM assessed as cell growth relative to control; assay type: functional; details: read-out: Activity
OVCAR-3 = assay: Cytotoxicity against human OVCAR-3 cells at 10 uM assessed as cell growth relative to control; assay type: functional; details: read-out: Activity
K562 = assay: Cytotoxicity against human K562 cells at 10 uM assessed as cell growth relative to control; assay type: functional; details: read-out: Activity
NCI-H226 = assay: Cytotoxicity against human NCI-H226 cells at 10 uM assessed as cell growth relative to control; assay type: functional; details: read-out: Activity
COLO 205 = assay: Cytotoxicity against human COLO205 cells at 10 uM assessed as cell growth relative to control; assay type: functional; details: read-out: Activity
RXF 393 = assay: Cytotoxicity against human RXF393 cells at 10 uM assessed as cell growth relative to control; assay type: functional; details: read-out: Activity
NCI-H460 = assay: Cytotoxicity against human NCI-H460 cells at 10 uM assessed as cell growth relative to control; assay type: functional; details: read-out: Activity
UACC-62 = assay: Cytotoxicity against human UACC62 cells at 10 uM assessed as cell growth relative to control; assay type: functional; details: read-out: Activity
SK-MEL-5 = assay: Cytotoxicity against human SK-MEL-5 cells at 10 uM assessed as cell growth relative to control; assay type: functional; details: read-out: Activity
MDA-MB-231 = assay: Cytotoxicity against human MDA-MB-231 cells at 10 uM assessed as cell growth relative to control; assay type: functional; details: read-out: Activity
DU-145 = assay: Cytotoxicity against human DU145 cells at 10 uM assessed as cell growth relative to control; assay type: functional; details: read-out: Activity
786-0 = assay: Cytotoxicity against human 786-0 cells at 10 uM assessed as cell growth relative to control; assay type: functional; details: read-out: Activity
U-251 = assay: Cytotoxicity against human U251 cells at 10 uM assessed as cell growth relative to control; assay type: functional; details: read-out: Activity
MDA-MB-468 = assay: Cytotoxicity against human MDA-MB-468 cells at 10 uM assessed as cell growth relative to control; assay type: functional; details: read-out: Activity
HCC 2998 = assay: Cytotoxicity against human HCC2998 cells at 10 uM assessed as cell growth relative to control; assay type: functional; details: read-out: Activity
SN12C = assay: Cytotoxicity against human SN12C cells at 10 uM assessed as cell growth relative to control; assay type: functional; details: read-out: Activity
UO-31 = assay: Cytotoxicity against human UO31 cells at 10 uM assessed as cell growth relative to control; assay type: functional; details: read-out: Activity
MOLT-4 = assay: Cytotoxicity against human MOLT4 cells at 10 uM assessed as cell growth relative to control; assay type: functional; details: read-out: Activity
UACC-257 = assay: Cytotoxicity against human UACC257 cells at 10 uM assessed as cell growth relative to control; assay type: functional; details: read-out: Activity
T47D = assay: Cytotoxicity against human T47D cells at 10 uM assessed as cell growth relative to control; assay type: functional; details: read-out: Activity

COc1cc(NCc2ccccc2)c2ncn(Cc3ccccc3)c2c1
Activity [1]: 136%

CCC(CO)Oc1cc(NCc2ccccc2)c2ncn(C3CCCC3)c2c1 (configuration not stated)
Activity [1]: 132%

COc1cc(NCc2ccccc2)c2ncn(C(C)C)c2c1
growth at 10 µM (HL-60(TB)): 50.3%
growth at 10 µM (CCRF-CEM): 93.9%
growth at 10 µM (SK-MEL-28): 125%
growth at 10 µM (ACHN): 105%
growth at 10 µM (SW-620): 146%
growth at 10 µM (Malme-3M): 49.2%
growth at 10 µM (EKVX): 93.9%
growth at 10 µM [2]: 71.5%
growth at 10 µM (HOP-92): 84.5%
growth at 10 µM (HT-29): 109%
growth at 10 µM [3]: 174%
growth at 10 µM (SNB-19): 90.7%
growth at 10 µM (SR): 51.7%
growth at 10 µM (NCI-H23): 91.1%
growth at 10 µM (A549): 110%
growth at 10 µM (SF-539): 96.2%
growth at 10 µM (TK-10): 136%
growth at 10 µM (SF-268): 125%
growth at 10 µM (NCI/ADR-RES): 96.5%
growth at 10 µM (A498): 106%
growth at 10 µM (IGROV-1): 92.5%
growth at 10 µM (KM12): 104%
growth at 10 µM (HCT-15): 97.9%
growth at 10 µM (HOP-62): 101%
growth at 10 µM (SK-OV-3): 110%
growth at 10 µM (CAKI-1): 97.2%
growth at 10 µM (OVCAR-4): 80.6%
growth at 10 µM (OVCAR-5): 97.2%
growth at 10 µM (NCI-H522): 87%
growth at 10 µM (OVCAR-8): 98.7%
growth at 10 µM (M14): 109%
growth at 10 µM (LOX IMVI): 115%
growth at 10 µM (HCT-116): 103%
growth at 10 µM (SNB-75): 92.3%
growth at 10 µM (MDA-MB-435): 122%
growth at 10 µM (MCF7): 5.8%
growth at 10 µM (BT-549): 55.6%
growth at 10 µM (NCI-H322M): 115%
growth at 10 µM (SK-MEL-2): 91.6%
growth at 10 µM (SF-295): 138%
growth at 10 µM (OVCAR-3): 103%
growth at 10 µM (K562): 64.2%
growth at 10 µM (NCI-H226): 97.1%
growth at 10 µM (COLO 205): 118%
growth at 10 µM (RXF 393): 91.2%
growth at 10 µM (NCI-H460): 107%
growth at 10 µM (UACC-62): 97.3%
growth at 10 µM (SK-MEL-5): 122%
growth at 10 µM (MDA-MB-231): 111%
growth at 10 µM (DU-145): 136%
growth at 10 µM (786-0): 96.8%
growth at 10 µM (U-251): 103%
growth at 10 µM (MDA-MB-468): 36.5%
growth at 10 µM (HCC 2998): 104%
growth at 10 µM (SN12C): 104%
growth at 10 µM (UO-31): 83.2%
growth at 10 µM (MOLT-4): 78.7%
growth at 10 µM (UACC-257): 105%
growth at 10 µM (T47D): 80.1%

c1ccc(CNc2cc(Cc3ccccc3)cc3c2ncn3C2CCCC2)cc1
Activity [1]: 78%
